The values below come from ChEMBL document CHEMBL1123657, “Anthrapyrazole anticancer agents. Synthesis and structure-activity relationships against murine leukemias” (J Med Chem, 1987).

Structures are written as SMILES.

The test system of experiment [1] is B16. The experiment is described as follows: Tested for activity against murine B-16 melanoma in mice and percent treated to the control values with the number of 60 day survivors. The class given is functional, Mus musculus. Summed up:
(§1)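 Murine B-16 melanoma in vivo: tumor implanted ip, compound given ip on days 1–9 (ip/ip; D1–9), dosed as mg/kg per injection. Activity expressed as T/C (%) plus number of cures, taken at the optimal dose.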

Experiment [2] deals with B16. The experiment is described as follows: Optimal dose per injection in mg/kg required to inhibit growth of murine B-16 melanoma in vivo. The class given is functional, Mus musculus. Summed up:
as §1

Experiment [3] deals with L1210. The experiment is described as follows: Tested in vitro against murine L1210 leukemia. Particulars: Mus musculus; call rule not given here. The class given is functional, cell-based.
Experiment [4] concerns P388. Put plainly: Optimal dose per injection in mg/kg required to inhibit growth of P388 leukemia cells in mice. Type of experiment: functional, Mus musculus. Summed up:
(§2)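 P388 leukemia implanted ip in mice; drug given ip on days 1 and 5 (ip/ip; D1,5), dosed in mg/kg per injection. Read-out is treated/control (T/C, %) with cures counted, reported at the optimal dose.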

In experiment [5] the test system is P388. The experiment is described as follows: Inhibition of P388 leukemia cells in mice, measured as percent treated to the control values with the number of 30 day survivors. The class given is functional, Mus musculus. Summed up: as §2
Experiment [6] relates to P388. The experiment is described as follows: Activity against P388 leukemia cells in mice, by intraperitoneal dosing and net log tumor cell kill was reported. The class given is functional, Mus musculus.
Experiment [7] relates to L1210. The experiment is described as follows: Compound was tested in vitro against murine L1210 leukemia; IA is inactive. Type of experiment: functional, cell-based, Mus musculus.
Experiment [8] has as its system P388. The experiment is described as follows: Tested for activity against P388 leukemia cells in mice, by intraperitoneal dosing and percent treated to the control values with the number of 30 day survivors i. Type of experiment: functional, Mus musculus. Put shortly: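 P388 leukemia implanted intraperitoneally in mice. Compound given ip on days 1 and 5, as mg/kg per injection across a dose series. Read-out is median survival of treated mice as a percentage of untreated controls (T/C %), taken at the optimal dose, with cures noted.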

Experiment [9] relates to L1210. The experiment is described as follows: Compound was tested in vitro against murine L1210 leukemia;IA means inactive. The class given is functional, cell-based, Mus musculus.

Consider `Cl.NCCn1nc2c3c(c(NCCNCCO)ccc31)C(=O)c1c(O)ccc(O)c1-2`, for which the values for the T/C in the experiment with B16 [1] and with P388 [5] were 306% and 270%, respectively. Moreover, the Optimal dose in the experiment on B16 [2] was 3 mg/kg. The IC50 with L1210 [3] is 580 nM. This molecule also displayed a Dose with P388 [4] of 12.5 mg/kg. This molecule gave an Activity with P388 [6] of more than 6.7.
With `CCN(CC)CCNc1cccc2c1C(=O)c1cccc3c1c-2nn3C.Cl`, the IC50 entry with L1210 [7] is given as “Not Active”.
In the experiment with L1210 [3], `CCN(CC)CCn1nc2c3c(c(NCCN)ccc31)C(=O)c1ccccc1-2.Cl` came in with an IC50 of 46 nM. In addition, the Dose with P388 [4] stood at 25 mg/kg. In addition, in the experiment with P388 [8], the T/C is listed as 104%. In the experiment with P388 [6], this molecule yielded an Activity of -1.5.
On to `CCN(CC)CCn1nc2c3c(c(NCCN)ccc31)C(=O)c1c(O)ccc(O)c1-2.Cl`, for which the T/C in the experiment on B16 [1] came out at 176%; in the experiment on P388 [5] it was 280%. For the same molecule, in the experiment with B16 [2], the Optimal dose was 3.6 mg/kg. Also, in the experiment on L1210 [3], the IC50 is 46 nM. Also, the Dose in the experiment on P388 [4] worked out at 12.5 mg/kg. Also, the Activity in the experiment with P388 [6] is recorded as more than 7.1.
In the case of `COc1cccc2c1C(=O)c1c(O)c3c(c(O)c1C2=O)C[C@@](O)(C(=O)CO)C[C@@H]3O[C@H]1C[C@H](N)[C@H](O)[C@H](C)O1` [DOXORUBICIN], the T/C in the experiment with B16 [1] was found to be 434%; in the experiment with P388 [5] it was 225%. For the same molecule, in the experiment on B16 [2], the Optimal dose stood at 1 mg/kg. In the experiment on L1210 [3], half-maximal inhibition (IC50) required 69 nM. The molecule also yielded a Dose in the experiment on P388 [4] of 8 mg/kg. Also, the Activity in the experiment on P388 [6] stood at 5.6.
Regarding `Cl.O=C1c2c(O)ccc(O)c2-c2nn(CCO)c3ccc(NCCNCCO)c1c23`, the T/C worked out at 246% in the experiment with B16 [1] and 271% in the experiment with P388 [5]. In the experiment with B16 [2], this molecule gave an Optimal dose of 80 mg/kg. The molecule further showed an IC50 with L1210 [3] of 780 nM. In the experiment with P388 [4], this molecule came in with a Dose of 200 mg/kg. The molecule further yielded an Activity in the experiment on P388 [6] of 6.8.
As to `CN(C)CCn1nc2c3c(c(NCCNCCO)ccc31)C(=O)c1c(O)ccc(O)c1-2.Cl`, the T/C in the experiment with B16 [1] is 183%; in the experiment on P388 [5], 242%. The molecule further came in with an Optimal dose in the experiment with B16 [2] of 3 mg/kg. Besides, 120 nM corresponded to half-maximal inhibition in the experiment on L1210 [3] (IC50). In the experiment on P388 [4], this molecule gave a Dose of 12.5 mg/kg. In the experiment with P388 [6], this molecule displayed an Activity of 6.5.
The molecule `CCN(CC)CCn1nc2c3c(cccc31)C(=O)c1c(NCCNCCO)cccc1-2.Cl` displayed an IC50 in the experiment on L1210 [3] of 230 nM. The Dose in the experiment with P388 [4] is 12.5 mg/kg. In addition, the T/C in the experiment with P388 [8] was determined as 117%. Also, in the experiment with P388 [6], the Activity is on record as -1.3.
`CCCCCCNc1ccc2c3c(nn2CCO)-c2ccccc2C(=O)c13`: the IC50 result in the experiment with L1210 [9] is recorded as “Not Active”. The Dose in the experiment with P388 [4] was found to be 100 mg/kg. Besides, the T/C with P388 [5] worked out at 98%. In the experiment on P388 [6], this molecule gave an Activity of -1.6.
`Cl.O=C1c2c(O)ccc(O)c2-c2nn(CCNCCO)c3ccc(NCCN(CCO)CCO)c1c23`: the T/C in the experiment on B16 [1] came to 342%; with P388 [5], 277%. Moreover, the Optimal dose in the experiment on B16 [2] came to 25 mg/kg. This molecule had an IC50 in the experiment on L1210 [3] of 430 nM. Further, in the experiment on P388 [4], the Dose turned out to be 200 mg/kg. The molecule further gave an Activity with P388 [6] of more than 6.6.
For `O=C1c2c(O)ccc(O)c2C(=O)c2c(NCCNCCO)ccc(NCCNCCO)c21` [MITOXANTRONE], the results for the T/C with B16 [1] and in the experiment on P388 [5] were 265% and 267%, respectively. Besides, the Optimal dose with B16 [2] turned out to be 0.6 mg/kg. Besides, the midpoint of inhibition in the experiment with L1210 [3], the IC50, lay at 1.6 nM. For the same molecule, the Dose in the experiment with P388 [4] came to 3 mg/kg. The molecule also showed an Activity with P388 [6] of more than 6.8.
For `Cl.NCCCNc1ccc2c3c(nn2CCNCCO)-c2c(O)ccc(O)c2C(=O)c13`, the figures for the T/C with B16 [1] and with P388 [5] were 338% and 294%, respectively. The molecule further gave an Optimal dose in the experiment on B16 [2] of 8 mg/kg. In the experiment on L1210 [3], this molecule registered an IC50 of 960 nM. This molecule also showed a Dose in the experiment with P388 [4] of 45 mg/kg. Moreover, in the experiment on P388 [6], the Activity is on record as more than 6.5.
In the case of `Cl.NCCCn1nc2c3c(c(NCCNCCO)ccc31)C(=O)c1c(O)ccc(O)c1-2`, the T/C in the experiment with B16 [1] is 375%. This molecule also displayed an Optimal dose in the experiment with B16 [2] of 6.25 mg/kg. The molecule also returned an IC50 with L1210 [3] of 160 nM. The molecule also came in with a Dose in the experiment with P388 [4] of 50 mg/kg. This molecule came in with an Activity in the experiment on P388 [6] of more than 6.6.

As a reminder, the T/C is the ratio of treated to control. By IC50 is commonly meant the midpoint of a concentration-inhibition curve. Lower therefore signals greater potency.
